According to ChEMBL document CHEMBL3745677, “Discovery of 6-(4-{[5-Cyclopropyl-3-(2,6-dichlorophenyl)isoxazol-4-yl]methoxy}piperidin-1-yl)-1-methyl-1H-indole-3-carboxylic Acid: A Novel FXR Agonist for the Treatment of Dyslipidemia” (J Med Chem, 2015):

Legend:
[1] = Clearance in cynomolgus monkey at 0.91 mg/kg, iv by LC-MS/MS analysis; assay type: ADME, organism-based, Macaca fascicularis; conditions: in vivo
Method in brief: (§1)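 Sprague Dawley rats, Beagle dogs and Cynomolgus monkeys were dosed IV at 1 mg/kg (rat, dog) or 0.91 mpk (monkey) in 5% Solutol/5% EtOH in saline. Oral/nasogastric dosing was 3 mpk in 1.0% CMC/0.25% PS80/0.05% antifoam in purified water. Samples were processed to plasma and analysed by LC-MS/MS; values are mean ± SD, N=2-3.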

[2] = Initial plasma concentration in beagle dog at 1 mg/kg, iv by LC-MS/MS analysis; assay type: ADME, organism-based, Canis lupus familiaris
Method in brief: (§2)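 Intravenous dose given in 5% Solutol / 5% EtOH in saline (1 mg/kg rat and dog, 0.91 mpk monkey). Plasma samples collected and analyzed by LC-MS/MS; parameters reported as mean ± SD, N=2-3.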

[3] = AUC (0 to 24 hrs) in beagle dog at 1 mg/kg, iv by LC-MS/MS analysis; assay type: ADME, organism-based, Canis lupus familiaris; set-up: time < 24 hr, dose 1 mg/kg, route intravenous; conditions: in vivo; method in brief: as §1
[4] = Cmax in cynomolgus monkey at 3 mg/kg, po by LC-MS/MS analysis; assay type: ADME, organism-based, Macaca fascicularis; set-up: dose 3 mg/kg, route oral; conditions: in vivo; method in brief: as §1
[5] = Terminal half life in Sprague-Dawley rat at 1 mg/kg, iv by LC-MS/MS analysis; assay type: ADME, organism-based; conditions: in vivo, read-out: beta t1/2 (converted); method in brief: as §2
[6] = Terminal half life in beagle dog at 3 mg/kg, po by LC-MS/MS analysis; assay type: ADME, organism-based, Canis lupus familiaris; conditions: in vivo, read-out: beta t1/2 (converted)
Method in brief: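 Oral/nasogastric dosing at 3 mpk in 1.0% CMC/0.25% PS80/0.05% antifoam in purified water. Plasma samples collected and analyzed by LC-MS/MS; parameters reported as mean ± SD, N=2-3.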

[7] = system: Mus musculus; assay: Antidyslipidemic activity in western-diet fed mouse expressing LDL-receptor (-/-) assessed as decrease in total cholesterol level at 30 mg/kg qd for a week administered via gavage […]; assay type: functional; conditions: po
Method in brief: (§3)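 Male LDLR null mice, six per group, were gavaged once daily for one week with compound (in situ sodium salt) or vehicle (5% Solutol, 5% EtOH, 1% wt/v CMC) at 5 mL/kg. On day 7 they were bled by cardiac puncture under CO2 anaesthesia. Serum cholesterol and triglycerides were measured enzymatically on a clinical chemistry analyser (mean ± SD, n=6). ED50 was obtained by nonlinear regression.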

[8] = Clearance in Sprague-Dawley rat at 1 mg/kg, iv by LC-MS/MS analysis; assay type: ADME, organism-based; conditions: in vivo; method in brief: as §1
[9] = Cmax in Sprague-Dawley rat at 3 mg/kg, po by LC-MS/MS analysis; assay type: ADME, organism-based; set-up: dose 3 mg/kg, route oral; conditions: in vivo; method in brief: as §1
[10] = Volume of distribution at steady state in Sprague-Dawley rat at 1 mg/kg, iv by LC-MS/MS analysis; assay type: ADME, organism-based; conditions: in vivo, read-out: Vdss; method in brief: as §2
[11] = system: Mus musculus; assay: Antidyslipidemic activity in western-diet fed mouse expressing LDL-receptor (-/-) assessed as decrease in very-low density lipoprotein level at 1 mg/kg qd for a week administered via gavage by FPLC analysis; assay type: functional; conditions: po
Method in brief: (§4)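 LDLR null male mice, six per group, were dosed by gavage once daily for one week (vehicle 5% Solutol, 5% EtOH, 1% wt/v CMC; 5 mL/kg). Serum was collected by cardiac puncture on day 7 under CO2 anaesthesia. Pooled serum from each treatment group was fractionated by FPLC to quantify VLDL and LDL.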

[12] = Volume of distribution at steady state in beagle dog at 1 mg/kg, iv by LC-MS/MS analysis; assay type: ADME, organism-based, Canis lupus familiaris; conditions: in vivo, read-out: Vdss; method in brief: as §2
[13] = Terminal half life in beagle dog at 1 mg/kg, iv by LC-MS/MS analysis; assay type: ADME, organism-based, Canis lupus familiaris; conditions: in vivo, read-out: beta t1/2 (converted); method in brief: as §2
[14] = system: Rattus norvegicus; assay: Antidyslipidemic activity in ZDF rat assessed as LDL/IgHDL level at 10 mg/kg cotreated with 0.3 mg/kg rosiglitazone for 9 days by FPLC analysis (reference value: 17.8 mg/dL); assay type: functional, Zucker
[15] = Oral bioavailability in cynomolgus monkey at 3 mg/kg by LC-MS/MS analysis; assay type: ADME, organism-based, Macaca fascicularis; conditions: in vivo
Method in brief: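 Bioavailability calculated from a 3 mpk oral/nasogastric dose (1.0% CMC/0.25% PS80/0.05% antifoam in water) against a 0.91 mpk IV dose (5% Solutol/5% EtOH in saline). Plasma analyzed by LC-MS/MS; mean ± SD, N=2-3.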

[16] = Cmax in rat at ED50 dose for lipid modulation; assay type: ADME, organism-based; conditions: in vivo
[17] = target: T1, Androgen receptor (Homo sapiens, UniProt P10275); assay: Agonist activity at androgen receptor (unknown origin) expressed in HEK293 cells assessed as transcriptional activation; assay type: cell-based
T1 sequence (P10275 whole entry): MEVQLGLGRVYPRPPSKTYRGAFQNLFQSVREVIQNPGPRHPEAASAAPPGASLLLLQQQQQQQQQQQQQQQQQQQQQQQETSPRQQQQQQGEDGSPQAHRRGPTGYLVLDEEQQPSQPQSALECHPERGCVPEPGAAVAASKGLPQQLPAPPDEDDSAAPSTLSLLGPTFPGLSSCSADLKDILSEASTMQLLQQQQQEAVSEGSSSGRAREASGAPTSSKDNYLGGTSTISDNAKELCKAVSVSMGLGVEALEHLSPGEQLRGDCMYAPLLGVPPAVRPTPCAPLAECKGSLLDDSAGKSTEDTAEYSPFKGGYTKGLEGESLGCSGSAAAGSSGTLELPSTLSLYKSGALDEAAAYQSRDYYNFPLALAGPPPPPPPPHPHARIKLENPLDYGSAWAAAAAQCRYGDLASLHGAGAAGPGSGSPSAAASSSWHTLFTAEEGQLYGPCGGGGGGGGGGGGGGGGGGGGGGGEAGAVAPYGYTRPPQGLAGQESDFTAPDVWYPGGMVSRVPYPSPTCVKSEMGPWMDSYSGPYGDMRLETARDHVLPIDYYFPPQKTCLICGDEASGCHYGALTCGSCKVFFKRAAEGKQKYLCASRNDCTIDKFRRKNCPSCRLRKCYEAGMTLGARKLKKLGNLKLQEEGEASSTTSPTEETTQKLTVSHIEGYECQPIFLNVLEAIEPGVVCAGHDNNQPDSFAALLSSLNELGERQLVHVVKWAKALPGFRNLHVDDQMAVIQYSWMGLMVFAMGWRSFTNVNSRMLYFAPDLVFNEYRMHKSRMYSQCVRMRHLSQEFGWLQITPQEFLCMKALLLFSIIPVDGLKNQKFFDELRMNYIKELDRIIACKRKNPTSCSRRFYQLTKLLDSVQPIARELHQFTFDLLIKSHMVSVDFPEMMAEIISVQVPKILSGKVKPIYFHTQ

[18] = system: Mus musculus; assay: Antidyslipidemic activity in western-diet fed mouse expressing LDL-receptor (-/-) assessed as decrease in triglyceride level at 10 mg/kg qd for a week administered via gavage […]; assay type: functional; conditions: po; method in brief: as §3
[19] = system: Mus musculus; assay: Antidyslipidemic activity in western-diet fed mouse expressing LDL-receptor (-/-) assessed as decrease in very-low density lipoprotein level at 10 mg/kg qd for a week administered via gavage by FPLC analysis; assay type: functional; conditions: po; method in brief: as §4
[20] = system: Mus musculus; assay: Antidyslipidemic activity in western-diet fed mouse expressing LDL-receptor (-/-) assessed as decrease in low density lipoprotein level at 3 mg/kg qd for a week administered via gavage by FPLC analysis; assay type: functional; conditions: po; method in brief: as §4
[21] = Half life in human at 75 to 600 mg; assay type: ADME, organism-based; conditions: in vivo
Method in brief: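 Healthy subjects (two cohorts of 9) received single oral doses in a double-blind, placebo-controlled, 2-cohort, 3-period dose-escalation study at one site. Doses covered 5 to 600 mg. Half-life was taken as the mean over the 75–600 mg range.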

clearance [1]: 6 mL/min/kg | C0 [2]: 1180 ng/mL | AUC(0-t) at 24 h [3]: 1780 ng·h/mL | Cmax [4]: 221 ng/mL | half-life [5]: 2 h | half-life [6]: 7 h | clearance [8]: 30 mL/min/kg | Cmax [9]: 130 ng/mL | Vd [10]: 1.24 L/kg | Vd [12]: 2.48 L/kg | half-life [13]: 10 h | bioavailability [15]: 24% | Cmax [16]: 4.62 ng/mL | EC50 [17]: > 10 µM | half-life [21]: 16.9 h
SMILES: Cn1cc(C(=O)O)c2ccc(N3CCC(OCc4c(-c5c(Cl)cccc5Cl)noc4C4CC4)CC3)cc21 [TERN-101]
inhibition in vivo at 30 mg/kg [7]: 83% | inhibition in vivo at 1 mg/kg [11]: 59% | Activity [14]: 20.3 mg/dL | inhibition in vivo at 10 mg/kg [18]: 76% | inhibition in vivo at 10 mg/kg [19]: 96% | inhibition in vivo at 3 mg/kg [20]: 15%
